Results taken from ChEMBL document CHEMBL1127647, “Synthesis and antiviral activities of 8-alkynyl-, 8-alkenyl-, and 8-alkyl-2'-deoxyadenosine analogues” (1994).
Values after ≈ are worked out from the molar mass of the structure shown.

Assays:
Type in all cases: functional
ESM = test: Minimum inhibitory concentration to reduce cytopathicity by 50% in morphology of human embryonic skin-muscle cells (ESM)
Vaccinia virus = test: Minimum inhibitory concentration required for antiviral activity to reduce Vaccinia virus (VV) induced cytopathicity in human embryonic skin-muscle cells (ESM); settings: Orthopoxvirus vaccinia
Method in brief: (§1)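 Endpoint is the compound concentration that reduces virus-induced cytopathicity in the host cell monolayer by 50%.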

[1] = system: Vesicular stomatitis virus; test: Minimum inhibitory concentration required for antiviral activity to reduce Vesicular stomatitis virus (VSV) induced cytopathicity in human embryonic skin-muscle cells (ESM); method in brief: as §1
HEL [2] = test: Minimum inhibitory concentration required for antiviral activity to reduce Cytomegalovirus (CMV) (AD-169) induced cytopathicity in human embryonic lung cells (HEL); method in brief: as §1
HEL [3] = test: Minimum inhibitory concentration required for antiviral activity to reduce Cytomegalovirus (CMV) (Davis) induced cytopathicity in human embryonic lung cells (HEL); method in brief: as §1
HEL [4] = test: Minimum inhibitory concentration required for antiviral activity to reduce TK Varicella Zoster virus (VZV) (07/1) induced cytopathicity in human embryonic lung cells (HEL)
HEL [5] = test: Minimum inhibitory concentration required for antiviral activity to reduce Varicella Zoster virus (VZV) (Oka) induced cytopathicity in human embryonic lung cells (HEL)
HEL [6] = test: Minimum inhibitory concentration to reduce cytopathicity by 50% in proliferation of human embryonic lung cells (HEL)
Method in brief: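 Host cell toxicity is read as the compound concentration that reduces HEL cell proliferation by 50%.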

[7] = system: Respiratory syncytial virus; test: Minimum inhibitory concentration required for antiviral activity to reduce Respiratory syncytial virus (RSV) (Long) induced cytopathicity in human carcinoma cells (HeLa); method in brief: as §1
HeLa = test: Minimum inhibitory concentration to reduce cytopathicity by 50% in morphology of human carcinoma cells (HeLa)
Method in brief: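 Cytotoxicity endpoint is the minimum compound concentration that causes a microscopically detectable alteration of normal host cell morphology.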

MDCK [8] = test: Minimum inhibitory concentration required for antiviral activity to reduce Influenza A virus (Ishikawa) induced cytopathicity in Madin-Darby canine kidney cells (MDCK); settings: Canis lupus familiaris; method in brief: as §1
MDCK [9] = test: Minimum inhibitory concentration required for antiviral activity to reduce influenza B virus (Singapore) induced cytopathicity in Madin-Darby canine kidney cells (MDCK); settings: Canis lupus familiaris; method in brief: as §1
MDCK [10] = test: Minimum inhibitory concentration to reduce cytopathicity by 50% in morphology of Madin-Darby canine kidney cells (MDCK); settings: Canis lupus familiaris
Human alphaherpesvirus 1 = test: Minimum inhibitory concentration required for antiviral activity to reduce TK-HSV-1 (B2006) induced cytopathicity in human embryonic skin-muscle cells (ESM); method in brief: as §1

Row | Structure (SMILES) | MIC (ESM) [µg/mL] | MIC (Vaccinia virus) [µg/mL] | MIC [1] [µg/mL] | MIC (HEL [2]) [µg/mL] | MIC (HEL [3]) [µg/mL] | MIC (HEL [4]) [µg/mL] | MIC (HEL [5]) [µg/mL] | MIC (HEL [6]) [µg/mL] | MIC [7] [µg/mL] | MIC (HeLa) [µg/mL] | MIC (MDCK [8]) [µg/mL] | MIC (MDCK [9]) [µg/mL] | MIC (MDCK [10]) [µg/mL] | MIC (Human alphaherpesvirus 1) [µg/mL]
1 | CC#Cc1nc2c(N)ncnc2n1[C@H]1C[C@H](O)[C@@H](CO)O1 | > 400 | 300 (≈ 1040 µM) | 150 (≈ 519 µM) | 20 (≈ 69.1 µM) | 20 (≈ 69.1 µM) | 40 (≈ 138 µM) | 40 (≈ 138 µM) | 40 (≈ 138 µM) | > 200 | > 200 | > 200 | > 200 | > 200 | 150 (≈ 519 µM)
2 | CCC/C=C\c1nc2c(N)ncnc2n1[C@H]1C[C@H](O)[C@@H](CO)O1 | ≥ 200 | > 100 | > 100 | > 50 | > 50 | > 50 | > 50 | 40 (≈ 125 µM) | 100 (≈ 313 µM) | > 200 | > 200 | > 200 | > 200 | > 100
3 | CCCCCc1nc2c(N)ncnc2n1[C@H]1C[C@H](O)[C@@H](CO)O1 | > 200 | 150 (≈ 467 µM) | 70 (≈ 218 µM) | 10 (≈ 31.1 µM) | 10 (≈ 31.1 µM) | 20 (≈ 62.2 µM) | 20 (≈ 62.2 µM) | 30 (≈ 93.3 µM) | > 100 | 100 (≈ 311 µM) | > 100 | > 100 | 100 (≈ 311 µM) | > 100
4 | CCCc1nc2c(N)ncnc2n1[C@H]1C[C@H](O)[C@@H](CO)O1 | > 400 | 70 (≈ 239 µM) | 400 (≈ 1360 µM) | 20 (≈ 68.2 µM) | 20 (≈ 68.2 µM) | 7 (≈ 23.9 µM) | 20 (≈ 68.2 µM) | 170 (≈ 580 µM) | > 200 | > 200 | > 200 | > 200 | > 200 | > 300
5 | C/C=C\c1nc2c(N)ncnc2n1[C@H]1C[C@H](O)[C@@H](CO)O1 | ≥ 100 | > 100 | > 100 | > 50 | > 50 | > 50 | > 50 | > 50 | > 200 | > 200 | > 200 | > 200 | > 200 | > 100
6 | C#Cc1nc2c(N)ncnc2n1[C@H]1C[C@H](O)[C@@H](CO)O1 | 10 (≈ 36.3 µM) | > 4 | > 4 | 2 (≈ 7.27 µM) | 4 (≈ 14.5 µM) | 4 (≈ 14.5 µM) | 7 (≈ 25.4 µM) | 2 (≈ 7.27 µM) | > 4 | 4 (≈ 14.5 µM) | > 20 | > 20 | 20 (≈ 72.7 µM) | > 4
7 | CCc1nc2c(N)ncnc2n1[C@H]1C[C@H](O)[C@@H](CO)O1 | > 400 | > 400 | > 400 | 70 (≈ 251 µM) | 70 (≈ 251 µM) | 55 (≈ 197 µM) | > 100 | > 200 | > 200 | > 200 | > 200 | > 200 | > 200 | 300 (≈ 1070 µM)
